Measurements gathered from unrelated publications.
Protocols differ between the studies behind these lines.
Target: Serine/threonine-protein kinase RIO1 (RIOK1, Homo sapiens, UniProt Q9BRS2)
Residues used in one study (Q9BRS2 1-568): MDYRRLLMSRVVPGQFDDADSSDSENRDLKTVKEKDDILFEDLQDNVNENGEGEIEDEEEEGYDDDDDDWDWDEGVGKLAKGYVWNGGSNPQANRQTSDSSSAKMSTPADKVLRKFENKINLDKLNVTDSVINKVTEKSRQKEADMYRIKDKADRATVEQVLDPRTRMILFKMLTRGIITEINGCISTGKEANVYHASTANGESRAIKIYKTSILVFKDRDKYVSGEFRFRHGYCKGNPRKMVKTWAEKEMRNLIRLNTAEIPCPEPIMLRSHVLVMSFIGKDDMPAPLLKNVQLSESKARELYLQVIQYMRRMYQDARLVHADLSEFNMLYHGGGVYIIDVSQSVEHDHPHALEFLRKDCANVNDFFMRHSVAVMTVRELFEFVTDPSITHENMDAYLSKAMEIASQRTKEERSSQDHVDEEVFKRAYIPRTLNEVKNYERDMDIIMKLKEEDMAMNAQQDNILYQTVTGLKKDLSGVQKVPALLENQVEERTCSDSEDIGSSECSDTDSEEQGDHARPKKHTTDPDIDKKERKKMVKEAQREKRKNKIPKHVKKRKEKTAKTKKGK

With `CN(C)C(=O)Cn1cc(-c2nc(C3(c4ccc(-c5cnc(N)nc5)cc4)CC3)no2)cn1` the remaining binding was 100% (cell-free assay; competition with immobilised ligand; 1 µM).
`CN(C)c1ncc(F)c(-c2cnn3ncccc23)n1` gave a remaining binding of 100% (binding; 1 µM).
For `O=C(c1ccc(Nc2ncc(Cl)c(-c3cc4ccccc4s3)n2)cc1)N1CCC(N2CCCC2)CC1`, the remaining binding was 0% (binding; competition with immobilised ligand; 1 µM).
The remaining binding of `N#Cc1ccc(Nc2ccc3[nH]c(=O)[nH]c3c2)c(Cl)c1` is reported as 100% (cell-free assay; competition with immobilised ligand; 1 µM).
`COc1cnc(Nc2cccc(S(N)(=O)=O)c2)nc1N1CCN(c2ccccc2)CC1` gave a remaining binding of 73% (binding; competition with immobilised ligand; 1 µM).
For `COc1ccnn2ncc(-c3ccnc(N(C)C)n3)c12`, the remaining binding was 100% (binding; 1 µM).
`c1cncc(-c2cccc(Nc3nccc(NC4CCCCC4)n3)c2)c1` gave a remaining binding of 26% (binding; competition with immobilised ligand; 10 µM).
With `Cc1cnc(Nc2ccc(C(=O)N3CCC(N4CCCC4)CC3)cc2)nc1-c1cc2ccccc2s1` the remaining binding was 0% (binding; competition with immobilised ligand; 1 µM).
`C=CC(=O)N1CCC(C(=O)NCC(=O)N2CCN(c3nc(-c4cnc(N)nc4C(F)F)nc(N4CCOCC4)n3)CC2)CC1` gave a remaining binding of 98% (binding; competition with immobilised ligand; 1 µM).
With `CCC(=N\O)/C(C)=C/c1ccc(F)cc1` the remaining binding was 80% (cell-free assay; competition with immobilised ligand; 1 µM).
The remaining binding of `c1cnn2ncc(-c3ccnc(N4CCC45COC5)n3)c2c1` is reported as 36% (binding; 1 µM).
`CCN1CCN(Cc2ccc(C(=O)Nc3ccc(C)c(Oc4ccc5c(c4)CC(=O)N5)c3)cc2C(F)(F)F)CC1` has a remaining binding of 90% (binding; competition with immobilised ligand; 1 µM).
For `C[C@H]1CCN(c2nccc(-c3cnn4ncccc34)n2)C1`, the remaining binding was 62% (binding; 1 µM).
`Nc1ncc2c(n1)-c1c([nH]c3ccc(C#CC4CC4)cc13)CCCC2` gave a remaining binding of 80% (binding; competition with immobilised ligand; 1 µM).
`COc1ccc2cc(OCC3(C(=O)O)CN(C(=O)c4ccc(F)cc4)C3)ccc2c1` has a remaining binding of 100% (cell-free assay; competition with immobilised ligand; 1 µM).
With `CN(CCCC(F)(F)F)c1nccc(-c2cnn3ncccc23)n1` the remaining binding was 100% (binding; 1 µM).
`Cc1nc(Cc2cccc(C(F)(F)F)c2)sc1-c1ccc(C(N)=O)nc1` gave a remaining binding of 94% (cell-free assay; competition with immobilised ligand; 1 µM).
The remaining binding of `O=C(c1ccc(Nc2ncc(Cl)c(-c3ccc(Cl)s3)n2)cc1)N1CCC(N2CCCC2)CC1` is reported as 0% (binding; competition with immobilised ligand; 1 µM).
The remaining binding of `CN(c1nccc(-c2cnn3ncccc23)n1)C1CC1` is reported as 100% (binding; 1 µM).
`COc1ccc2c(c1)O[C@@H](c1ccc(OC)c(OC)c1)C[C@H]2NC(=O)C1(c2ccc3c(c2)OC(F)(F)O3)CC1` has a remaining binding of 100% (cell-free assay; competition with immobilised ligand; 1 µM).
With `CC1CCCN1c1nccc(-c2cnn3ncccc23)n1` (stereo not shown) the remaining binding was 100% (binding; 1 µM).
The remaining binding of `O=C(Nc1c[nH]nc1C(=O)NC1CCNCC1)c1cc(F)cc(F)c1` is reported as 68% (binding; competition with immobilised ligand; 1 µM).
